The values that follow come from ChEMBL document CHEMBL1122206, “Use of adenine nucleotide derivatives to assess the potential of exo-active-site-directed reagents as species- or isozyme-specific enzyme inactivators. 5. Interactions of adenosine 5'-triphosphate derivatives with rat pyruvate kinases, Escherichia coli thymidine kinase, and yeast and rat …” (1982).

Each structure is given as a SMILES string.

The target in assay [1] is T1, Hexokinase-1 (Rattus norvegicus) (UniProt P05708).
T1 sequence (whole entry): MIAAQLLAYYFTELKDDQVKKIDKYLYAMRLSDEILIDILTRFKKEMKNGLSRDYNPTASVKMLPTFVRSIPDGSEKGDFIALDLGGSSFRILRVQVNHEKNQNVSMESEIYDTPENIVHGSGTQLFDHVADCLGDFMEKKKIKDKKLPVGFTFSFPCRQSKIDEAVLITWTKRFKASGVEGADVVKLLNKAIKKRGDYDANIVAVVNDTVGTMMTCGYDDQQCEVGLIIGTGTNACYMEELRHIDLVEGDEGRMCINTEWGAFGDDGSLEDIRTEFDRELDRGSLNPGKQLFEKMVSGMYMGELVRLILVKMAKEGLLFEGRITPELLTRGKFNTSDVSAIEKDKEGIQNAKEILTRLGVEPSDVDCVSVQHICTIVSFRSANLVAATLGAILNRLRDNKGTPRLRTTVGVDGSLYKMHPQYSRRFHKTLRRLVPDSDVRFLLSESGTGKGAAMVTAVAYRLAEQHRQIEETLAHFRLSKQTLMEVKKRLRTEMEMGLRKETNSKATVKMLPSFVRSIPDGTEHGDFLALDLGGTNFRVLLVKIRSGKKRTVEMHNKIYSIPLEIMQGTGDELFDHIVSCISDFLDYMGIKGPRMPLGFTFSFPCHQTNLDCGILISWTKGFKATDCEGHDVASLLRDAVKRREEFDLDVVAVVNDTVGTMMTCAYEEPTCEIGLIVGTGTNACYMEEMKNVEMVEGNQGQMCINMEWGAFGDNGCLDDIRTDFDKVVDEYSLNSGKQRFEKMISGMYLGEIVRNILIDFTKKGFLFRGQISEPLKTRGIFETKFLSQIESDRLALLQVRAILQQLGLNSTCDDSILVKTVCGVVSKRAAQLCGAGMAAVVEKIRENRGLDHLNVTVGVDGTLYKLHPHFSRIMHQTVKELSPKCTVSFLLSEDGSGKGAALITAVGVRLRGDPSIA
Briefly: Time dependent inhibition of Hexokinase type I activity after 6 h, at 22 degrees celsius, at 5 mM compound.

A short description of assay [2]: Substrate concentration for half maximal velocity was reported for yeast hexokinase. Summed up: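 Coupled glucose-6-phosphate dehydrogenase/NADP assay: A340 rate at 22 °C in 0.05 M Tris-HCl pH 7.6 with 6.6 mM MgCl2, 10 mM α-D-glucose and 0.93 mM NADP, nucleotide varied. KM was taken from linear double-reciprocal plots. Rat HK I and III came from electrofocused, dialysed liver extract, HK II from dialysed muscle extract, and yeast HK was isoelectric-focused.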

For assay [3], the target named is T1, Hexokinase-1 (Rattus norvegicus). Briefly: Substrate activity for rat hexokinase I as 1:1 Mg complex at 5.0 mM. Summed up: (§1)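 Hexokinase activity read at 22 °C as A340 change, coupled to glucose-6-phosphate dehydrogenase, in 0.05 M Tris-HCl pH 7.6 with 6.6 mM MgCl2, 10 mM α-D-glucose and 0.93 mM NADP. Donor was 5.0 mM MgATP derivative (1:1 Mg complex) in place of ATP. Yeast HK was isoelectric-focused. Rat HK I and III came from electrofocused liver extract, HK II from dialysed muscle extract.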

Assay [4] has as its system Saccharomyces cerevisiae. Nature of the assay: Compound was tested for time dependent inhibition of hexokinase activity after 6 hr, at 0 degrees celsius, with 10 mM ATP derivative in yeast hexokinase.
Assay [5] relates to Saccharomyces cerevisiae. Nature of the assay: Substrate activity against yeast hexokinase as 1:1 Mg complexes at 5.0 mM. In outline:
as §1

The target of assay [6] is T2, Hexokinase-3 (Rattus norvegicus) (UniProt P27926).
T2 sequence (whole entry): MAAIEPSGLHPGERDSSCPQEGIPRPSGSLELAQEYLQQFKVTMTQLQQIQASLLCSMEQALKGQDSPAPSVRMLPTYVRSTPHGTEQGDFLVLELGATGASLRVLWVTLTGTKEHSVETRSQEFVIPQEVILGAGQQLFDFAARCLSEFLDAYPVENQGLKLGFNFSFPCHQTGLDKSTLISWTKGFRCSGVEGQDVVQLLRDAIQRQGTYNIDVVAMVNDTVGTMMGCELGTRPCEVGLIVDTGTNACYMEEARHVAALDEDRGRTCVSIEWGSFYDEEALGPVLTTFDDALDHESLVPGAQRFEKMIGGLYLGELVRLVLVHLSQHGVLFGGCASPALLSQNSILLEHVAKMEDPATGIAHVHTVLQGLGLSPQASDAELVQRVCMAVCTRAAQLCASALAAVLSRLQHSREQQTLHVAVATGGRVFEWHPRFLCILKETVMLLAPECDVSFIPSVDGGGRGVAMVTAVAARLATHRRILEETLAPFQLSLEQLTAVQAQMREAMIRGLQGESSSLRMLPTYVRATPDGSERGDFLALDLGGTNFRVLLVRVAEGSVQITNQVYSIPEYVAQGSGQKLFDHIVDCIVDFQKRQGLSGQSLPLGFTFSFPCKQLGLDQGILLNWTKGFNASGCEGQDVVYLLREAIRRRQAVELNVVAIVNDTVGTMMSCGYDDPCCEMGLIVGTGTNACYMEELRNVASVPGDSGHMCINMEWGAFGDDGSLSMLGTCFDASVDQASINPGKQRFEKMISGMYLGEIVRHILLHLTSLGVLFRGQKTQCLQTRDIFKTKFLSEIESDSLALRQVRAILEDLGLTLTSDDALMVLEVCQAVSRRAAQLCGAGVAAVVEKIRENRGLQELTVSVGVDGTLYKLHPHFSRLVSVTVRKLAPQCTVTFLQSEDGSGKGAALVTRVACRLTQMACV
Nature of the assay: Substrate activity for rat hexokinase III as 1:1 Mg complex at 5.0 mM. Summed up: as §1

The nature of assay [7]: Tested for the velocity of 2.8 mM compound relative to that of 2.8 mM MgATP in the assay. Summed up: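 E. coli TK substrate test. 0.5 h after adding inhibitor, the mixture was diluted to 2.8 mM derivative in thymidine assay medium without ATP and with 1.42 mM MnCl2. Incubated 15 min at 37 °C, in the linear range. [14C]TMP formed was compared with that from 2.8 mM ATP under the same conditions.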

For `Nc1ncnc2c1ncn2[C@@H]1O[C@H](COP(=O)(O)OP(=O)(O)OP(=O)(O)O)[C@@H](O)[C@H]1O`, the inhibition in assay [1] and in assay [4] was 0% each time. The Km in assay [2] came out at 130 µM. Also, the Relative velocity in assay [3], in assay [5] and in assay [6] was 1 throughout. The Velocity in assay [7] came out at 100%.
